Rad51 HR inh: Rad51 (human) homologous recombination inhibition. Q06609. hRad51 DNA strand exchange, fluorescence dequenching. inhibition, % at 10 µM. hit rate 0.085% among 200,000. AID 1385;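 active = inhibition above 40% at the single screening dose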;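 also: 0% = DMSO control wells and 100% = blanks with heterologous ssDNA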
Target sequence (Q06609 whole entry, looked up): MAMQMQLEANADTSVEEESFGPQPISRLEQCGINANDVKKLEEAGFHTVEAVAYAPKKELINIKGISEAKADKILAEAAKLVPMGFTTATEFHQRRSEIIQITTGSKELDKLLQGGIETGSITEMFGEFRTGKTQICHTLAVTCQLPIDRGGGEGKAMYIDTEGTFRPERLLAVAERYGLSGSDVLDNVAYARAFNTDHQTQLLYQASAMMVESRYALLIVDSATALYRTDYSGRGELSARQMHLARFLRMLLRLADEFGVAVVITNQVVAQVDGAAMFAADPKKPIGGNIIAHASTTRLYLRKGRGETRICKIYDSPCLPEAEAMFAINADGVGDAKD
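Material: hRad51 filaments on single-stranded DNA; Reagent: Donor/quencher-labelled 47-bp dsDNA substrate; Compound: 10 µM final, single point; Schedule: 37 °C 15-min filament assembly, 30-min compound preincubation, 15-min exchange; Technique: FRET fluorescence, excitation 485 nm, emission 520 nm; Benchmarks: control wells and blank wells on each plate.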
Measles CPE: protection of cells from measles virus. Measles virus-infected cells, CPE protection, absorbance. protection (pct of control), % at 4 µM. hit rate 1.5% among 140,000. AID 841; in the data active = protection mostly above about 24%, no sharp cut-off; inactive = mostly below about 26%
NPY2 pot ag: human NPY-Y2 potentiation or agonism, primary screen | activation, % at 3.6 µM | AID 1359 | cells expressing NPY-Y2, potentiator/agonist read-out | hit rate 0.45% among 220,000; in the data active = activation above about 27%;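 also: cells stimulated with NPY near EC25 plus isoproterenol at EC100; 0% = vehicle plus submaximal agonist and 100% = vehicle plus saturating agonist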
NPY-Y1 antag: antagonists of human neuropeptide Y receptor Y1; P25929; HEK293-CNG Y1 cells, membrane potential fluorescence; NPY at EC95, then isoproterenol; inhibition, % at 3.6 µM; hit rate 1% among 200,000; AID 1040;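 active = inhibition above the campaign mean inhibition of all tested compounds plus 3 SD, cut at about 20% in these data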;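 also: 0% = DMSO wells given NPY plus isoproterenol and 100% = isoproterenol alone without NPY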
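Benchmarks – high control isoproterenol alone, low control NPY with isoproterenol · Material – HEK293 Y1/CNG channel cell line · Times – dye 3 h, compound 60 min room temperature, stimulation 45 min · Probe or stimulus – NPY (25 nM), isoproterenol (1 µM), Ro 20-1724 (25 µM) · Evaluation – % inhibition of NPY effect · Signal – fluorescence, membrane potential probe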
NPY1 pot ag: potentiators or agonists of human neuropeptide Y receptor Y1. P25929. NPY-Y1 expressing cells, potentiator/agonist activation. activation, % at 3.6 µM. hit rate 0.37% among 220,000. AID 1304; in the data active = activation above about 33%, passing the limit was not always enough;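 also: cells stimulated with NPY at EC10 then isoproterenol at EC100; 0% = low agonist plus stimulus and 100% = saturating agonist plus stimulus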
NPY Y2 blocker: NPY-Y2 (human) receptor antagonism; P49146; NPY-Y2 expressing cells, antagonist mode; inhibition, % at 2.7 µM; hit rate 0.99% among 140,000; AID 793; in the data active = inhibition above about 17%;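 also: 0% = vehicle with agonist challenge and 100% = reference antagonist with challenge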
Active calls of the source: *; / = no result given. An excerpt weighted towards active compounds, which were near 2.8% of everything screened.

SMILES	Rad51 HR inh	Measles CPE	NPY2 pot ag	NPY-Y1 antag	NPY1 pot ag	NPY Y2 blocker
Cc1ccnc(NC(=O)CCC2CCCCC2)c1	4	2	-10	23*	-8	20*
C=CCn1c(SCC(N)=O)nnc1-c1cccc(Br)c1	-2	35*	1	0	11	0
Cc1cc(C(=O)N2CCN(c3ncccn3)CC2)nn1C	18	/	1	/	4	/
Cc1ccc(CSc2ncnc3c2cnn3-c2ccccc2)cc1	4	2	9	0	4	5
Cc1ccc(C2OC34CCCCCC3C(C#N)(C(=N)O4)C2(C#N)C#N)cc1 (centres undefined)	/	52*	-7	-4	-9	2
Cc1ccc2nc(-c3cccnc3)cc(C(=O)Nc3ccc(F)cc3C)c2c1	7	/	-13	4	-13	/
CC1=C(C(=O)Nc2ccccn2)C(c2ccc(Cl)cc2Cl)NC(=S)N1 (centres undefined)	9	/	6	-4	22	/
O=c1[nH]c(/C(Cl)=C/c2cccc(F)c2)nc2cc(C(F)(F)F)ccc12	-8	/	14	-2	0	/
C=CCN1C(=O)/C(=C/C=C2/N(CC)c3ccc(S(=O)(=O)N(C)C)cc3N2CC)SC1=S	-276	/	5	4	11	/
COc1ccc(-n2nnnc2-c2cnc3cc4c(cc3c2C)OCO4)cc1	-1	53*	-8	0	-2	2
Cc1ccc2nsnc2c1S(=O)(=O)NCc1cccnc1	-1	39*	7	-9	-3	0
Nc1c2c(nc3sc4c(c13)CCCCC4)CCCCC2	11	49*	-10	9	-38	12
Cc1ccccc1OCC(O)CN1CCN(C)CC1 (centres undefined)	-9	/	-5	0	-1	/
c1ccc(Cc2nnc3sc(-c4ccncc4)nn23)cc1	-3	12	-6	3	-8	-3
CN(c1ccccc1)S(=O)(=O)c1cccc(NC(=O)Nc2ccc(Cl)cc2C#N)c1	17	25*	-7	-2	-1	2
O=C(Oc1ccc2ccccc2c1Cl)N1CCCC1	2	11	11	-6	0	6
O=C(Nc1ccc2oc(-c3ccccc3)nc2c1)c1cccnc1	/	59*	14	-6	-15	2
O=S(=O)(Cc1cc(Oc2ccccc2)nc(-c2ccccc2)n1)c1ccccc1	/	6	-14	22*	-11	21*
COc1ccc(-c2cc(C(=O)N3CCCc4ccccc43)no2)cc1	/	2	-10	6	-14	5
CCCOc1ccccc1Cn1c(=O)oc2ccc(C)cc21	-3	2	-29	20*	-42	21*
CCC/C(O)=C1\C(=O)CC(C)(C)CC1=Nc1ccccc1O	-7	/	12	-5	14	/
OCCNCCOc1ccccc1F	0	9	-4	6	-24	3
Cc1nn(-c2cc(C(F)(F)F)ccc2Cl)c2nc(C(Cl)(Cl)Cl)[nH]c(=O)c12	/	/	23	/	21	/
Clc1ccccc1-c1ccc(/C=N/Nc2nncc(-c3ccccc3)n2)o1	-6	/	-5	2	-5	/
N#Cc1c(Oc2ccc3ccccc3c2)sc(C(=O)c2ccccc2)c1N	-8	7	-8	5	-4	0
SMILES	Rad51 HR inh	Measles CPE	NPY2 pot ag	NPY-Y1 antag	NPY1 pot ag	NPY Y2 blocker
CN(C)S(=O)(=O)c1ccc(Cl)c(NC(=O)COc2ccccc2[N+](=O)[O-])c1	-2	16	4	0	14	2
Cc1ccc(-n2c(-c3ccccc3)c[n+]3c2CCC3)cc1	1	/	-4	-4	-3	/
Cn1c(-c2ccccc2)c[n+]2c1-c1ccccc1C2	-46	24	5	1	-22	1
CCN(CC)S(=O)(=O)c1ccc2[nH]cc(C(=O)NCCN3CCCCC3C)c(=O)c2c1 (centres undefined)	/	6	-2	6	-1	-3
Cn1cc(C(=O)C(F)(F)F)c2ccccc21	1	53*	1	-1	-2	1
Cc1nn(-c2cccc(Cl)c2)c(Cl)c1/C=N/NC(=O)c1cccnc1	6	11	0	5	7	4
N#CC(C(=O)NC1CCCCC1)=C1CCCCCC1	/	34*	-8	8	1	-1
O=C(CCN1CCc2ccccc2C(c2ccccc2)C1)c1ccc2c(c1)OCCO2 (centres undefined)	-1	41*	-15	7	-30	11
Cc1cccc(C(=O)NNC2=C(C(=O)C(F)(F)F)CCC2)c1O	3	3	-8	1	13	3
O=C(Oc1cccnc1)c1ccc([N+](=O)[O-])cc1	/	6	0	1	-1	5
CCOc1ccc(NS(=O)(=O)c2ccc(NC(=O)[C@@H]3CCCC[C@@H]3C(=O)O)cc2)cc1	14	8	17	-3	-10	4
COc1ccc(Nc2nc(N3CCCCC3)nc3ccccc23)c(OC)c1	7	3	-7	41*	-24	50*
c1cc2c3c(cccc3c1)NC1(CCCCCC1)N2	2	6	9	1	16	0
O=C(NC1CCCCC1)C(c1ccc2ncccc2c1)N(Cc1ccccc1)C(=O)c1cccs1 (centres undefined)	-1	5	-27	24*	-1	25*
COc1cc(/C=C/C(=O)NC(C)C)ccc1OCc1ccccc1	1	88*	-1	4	-18	3
N#CCSc1nnc(COc2ccc3ccccc3c2)o1	9	46*	18	6	5	2
CCC1(C)CC(=O)N(c2ccc(C(=O)O)c(O)c2)C1=O (centres undefined)	5	36*	14	-6	13	0
O=C(Nc1nnc(COc2ccc(F)cc2)s1)Nc1ccccc1F	-6	/	-10	/	-24	/
C1CCN(c2nc(N3CCCCC3)nc(N3CCNCC3)n2)CC1	1	30	96*	-26	103*	6
CCOc1cc(C(c2c(C)[nH][nH]c2=O)c2c(C)[nH][nH]c2=O)ccc1OC(=O)c1cccc([N+](=O)[O-])c1	1	37*	-4	-2	12	2
Cc1nc2nc(-c3ccco3)[nH]n2c(=O)c1C	-12	30	-16	0	-6	3
COc1ccccc1-c1noc(-c2ccccc2C(=O)Nc2ccccc2)n1	-6	16	-6	23*	-36	24*
CC(=O)c1c(C)nc2ccc(Br)cc2c1C(=O)O	-14	14	-18	8	-10	5
Cc1ccc2nc(NC(=O)CN(C)S(=O)(=O)c3ccc(Br)s3)sc2c1	-2	3	6	-2	-6	2
CC(NC(=O)CN1C(=O)NC(Cc2ccccc2)(Cc2ccccc2)C1=O)C12CC3CC(CC(C3)C1)C2 (centres undefined)	4	8	-90	130*	-127	161*

From PubChem
